Source: PubChem BioAssay (The Scripps Research Institute Molecular Screening Center)
OX1R antag-1: antagonists of human orexin 1 receptor (OX1R). 330,000 tested, 1.8% active. AID 485270, 2010. OX1R-expressing cells, FRET antagonist read-out. Orexin/Hypocretin receptor type 1 (Homo sapiens), O43613. inhibition, % at 6.6 µM; in the data active = inhibition mostly above about 38%, no sharp cut-off; inactive = mostly below about 40%;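 note: 0% = agonist challenge alone and 100% = reference antagonist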
GPR7 antag: GPR7 receptor antagonists, primary screen, cell-based, fluorescence, single concentration. inhibition, % at 4.4 µM. Neuropeptides B/W receptor type 1 (Homo sapiens), P48145. GPR7-expressing cells, fluorescence antagonist assay. 290,000 tested, 1.1% active; in the data active = inhibition above about 16%, passing the limit was not always enough;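 note: cells stimulated with the agonist NPW; 0% = agonist with vehicle and 100% = vehicle without agonist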
OX1R antag-2: OX1R (HCRTR1) antagonists, primary screen, fluorescence, CHO/OX1R cells, Fluo-8 calcium, orexin A; Orexin/Hypocretin receptor type 1 (Homo sapiens), O43613; Fluo-8 calcium fluorescence; inhibition, % at 5 µM; 330,000 tested, 0.43% active; AID 434989, 2010;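 active = inhibition above its plate's threshold, mean inhibition of all tested compounds on the plate plus 3 SD, cut at about 37% in these data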;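 note: 0% = orexin A challenge wells and 100% = SB-334867-A antagonist wells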
TAAR1 agonist: human TAAR1 agonists, primary screen, Fluo-8 calcium fluorescence, CHO RD-HGA16 cells. vehicle wells 0%, saturating PEA agonist 100%. activation, % at 3 µM. 360,000 tested, 0.99% active. AID 624467, 2012;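 active = activation above the mean activation of all test compounds in the run plus 3 SD, cut at about 38% in these data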
Target sequence (Q96RJ0 whole entry, looked up): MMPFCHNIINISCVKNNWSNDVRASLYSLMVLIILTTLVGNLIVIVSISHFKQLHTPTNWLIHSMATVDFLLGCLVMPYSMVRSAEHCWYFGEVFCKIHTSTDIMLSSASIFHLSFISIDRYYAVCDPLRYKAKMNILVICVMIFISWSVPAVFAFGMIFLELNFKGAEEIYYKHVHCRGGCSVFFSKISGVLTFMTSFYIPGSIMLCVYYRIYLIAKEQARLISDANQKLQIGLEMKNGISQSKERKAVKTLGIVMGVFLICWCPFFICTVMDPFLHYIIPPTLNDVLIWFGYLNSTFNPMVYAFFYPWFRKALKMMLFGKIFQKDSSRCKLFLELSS
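Repeats: no replicates (n 1) | Material: CHO-derived RD-HGA16 cells with stable Gα16 and human TAAR1 | Technique: Kinetic Fluo-8 calcium fluorescence | Schedule: 17-24 h seeding, 75 min 37 °C dye, 30 min RT | Evaluation: % activation from peak over basal fluorescence ratio, DMSO-to-PEA scaled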
CHO parental Ca: ATP-evoked calcium signal inhibitors, parental CHO, primary screen, counter-screen for OX1R antagonist project, cell-based, fluorescence, Fluo-8 calcium dye; inhibition, % at 5.6 µM; parental CHO-K1, ATP-induced calcium, Fluo-8 fluorescence; 330,000 tested, 0.63% active; AID 463079, 2010;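 active = inhibition above that plate's mean sample inhibition plus 3 SD, cut at about 26% in these data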;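 note: 0% = ATP-challenged DMSO wells and 100% = DMSO wells without ATP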
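Test system: untransfected parental CHO cell line. Compound: one dose, 5.6 µM nominal. Detection: intracellular calcium via Fluo-8 no-wash fluorescent dye. Measure: % inhibition. Benchmarks: ATP-challenged DMSO wells low, unchallenged DMSO wells high.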
TAAR1 antagonist: human TAAR1 antagonists, primary screen, Fluo-8 calcium fluorescence, CHO RD-HGA16 cells. Trace amine-associated receptor 1 (Homo sapiens), Q96RJ0. antagonist. inhibition, % at 3 µM. 360,000 tested, 1.5% active. AID 624466, 2012;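 active = inhibition above a per-plate cutoff, the mean inhibition of test compounds on that plate plus 3 SD, cut at about 49% in these data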;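 note: 0% = DMSO plus EC80 beta-PEA response and 100% = DMSO alone without agonist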
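Assay system: RD-HGA16 CHO cells with stable hTAAR1 and Gα16 / Reagent: EC80 β-phenethylamine stimulus / Doses: 3 µM, single point / Timing: dye loading 75 min at 37 °C, then 30 min room temperature / Measured by: Fluo-8 intracellular calcium dye fluorescence, real-time kinetic reads / Controls: vehicle wells and EC80 agonist wells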
* marks the source's active call; other numbers are inactive results; · = not tested or not shown. The list is not random: actives were taken first. Their share in the collection is about 4.6%.

SMILES	OX1R antag-1	GPR7 antag	OX1R antag-2	TAAR1 agonist	CHO parental Ca	TAAR1 antagonist
Cn1ncc2c(Nc3ccc(Cl)c(Cl)c3)ncnc21	65.1*	12.9	7.9	36.9	-12.1	13.8
O=C(Nc1ccc(Br)cc1)N1CCc2ccccc2C1	32.0	-11.5	-25.2	16.2	13.1	14.6
Cc1nc2nc(C)c(CCC(=O)NC(C)c3ccc4c(c3)OCCO4)c(C)n2n1 (centres undefined)	11.8	-5.2	-5.8	2.0	8.6	-11.3
CSCCC(c1nc2ccccc2[nH]1)n1c(/C=C/c2ccc(Cl)cc2)nc2ccccc21 (centres undefined)	·	·	·	18.1	·	-4.0
Cc1ccc(S(=O)(=O)NNC(=S)NC(=O)c2ccc([N+](=O)[O-])cc2)cc1	69.8*	-1.5	-18.9	2.2	-6.1	-24.0
O=C(Nc1ccc(Br)cc1Br)C1CC(=O)N(Cc2ccccc2)C1 (centres undefined)	4.0	-8.6	-24.4	-1.4	-23.4	-10.8
CC(C)Cn1c(N)c(C(=O)COC(=O)Cc2cccc(C(F)(F)F)c2)c(=O)n(C)c1=O	28.9	·	8.2	7.6	54.5*	40.8
CCOC(=O)c1cccc(N2C(N)=NC(N)=NC2(C)C)c1	4.8	15.5*	6.7	-0.2	-0.9	2.8
C=Cc1ccc(N=Cc2c(O)ccc3ccccc23)cc1	4.2	4.6	-36.6	3.9	-16.4	-12.2
O=C(Oc1cccc(C(=S)N2CCOCC2)c1)c1cccc([N+](=O)[O-])c1	17.2	-1.2	-18.9	12.2	-11.7	-0.5
CCN(C(=O)COC(=O)/C(C#N)=C/c1ccc(N(C)C)cc1)C1CCS(=O)(=O)C1 (centres undefined)	7.6	·	8.2	2.8	-1.3	-15.3
O=C(C(=O)N(Cc1ccccc1)Cc1ccccc1)c1c(-c2ccccc2)[nH]c2ccccc12	·	·	·	12.2	·	74.9*
Oc1ccc(/C=C/c2ccnc3ccccc23)cc1	27.0	0.3	14.1	13.5	8.1	-10.7
C/C(=N\NC(=S)NC1CCCCC1)c1ccc(OC(F)F)cc1OC(F)F	37.2	-9.1	28.0	0.3	40.8*	23.2
O=C(Nc1ccc(Br)cc1)c1cccc(S(=O)(=O)Nc2cnc3ccccc3c2)c1	54.4	9.0	4.9	3.4	42.1*	20.8
Cc1ccc(Nc2c(-c3ccccn3)nc3ccc(C)cn23)cc1	27.2	1.5	-25.8	2.5	36.4*	3.5
COc1cc(CCC(=O)Nc2ccc(C)c(S(=O)(=O)N3CCCCCC3)c2)cc(OC)c1OC	14.8	·	25.1	14.6	-8.2	50.1*
CCCc1nnc(NC(=O)Cn2c(=O)oc3ccccc32)s1	-1.9	-10.5	-15.6	19.9	2.2	12.2
COc1ccccc1N1CCN(C(=O)/C=C/c2cccs2)CC1	7.0	5.6	-6.5	0.1	-5.1	-17.4
CCOC(=O)CSc1nc(-c2ccccc2)nc2ccc(F)cc12	0.7	-1.9	-7.3	4.3	-12.5	-22.0
Cc1ccc(N(CCC(=O)Nc2nnc(C3CC3)s2)S(=O)(=O)c2ccccc2)cc1	12.0	-10.0	-24.7	4.3	-12.0	-17.7
CCOC(=O)C1CCN(C(=O)COc2cc(C)c(Br)cc2C)CC1	53.7	9.1	50.0*	6.4	54.4*	27.0
Cc1sc2nc(CSC(C)C(=O)N(C)CC(=O)Nc3ccccc3C(F)(F)F)[nH]c(=O)c2c1C (centres undefined)	70.8*	·	6.8	6.6	-23.1	9.8
Cc1cc(C)c2c(=O)n(CC(=O)NCCCN3CCOCC3)sc2n1	10.5	3.4	-10.5	·	-7.5	·
Cc1ccc(NC(=O)c2ccccc2NS(=O)(=O)c2ccc(Cl)s2)cc1	45.9	10.7	14.9	4.2	-4.7	28.1
Nc1[nH]c2cc([N+](=O)[O-])ccc2c1-c1ccccn1	16.8	9.3	51.2*	19.2	36.6*	69.4*
CCn1c(CCNC(=O)c2ccc(Cl)c(Cl)c2)nnc1SCCOc1ccc(OC)cc1	40.8*	-2.2	-7.3	2.9	-25.7	-7.4
Cc1ccc(CN2CCCN(Cc3c(F)cccc3Cl)S2(=O)=O)cc1	6.6	-5.6	-4.0	13.0	24.2	32.0
